{
  "source": "paper PMC2886165",
  "about": "(Biochimica et biophysica acta, 2010)",
  "key": {"Gal4-RORα LBD [1]": {"biological_target": "T1, Gal4-RORα LBD (Homo sapiens, UniProt P35398)", "T1 sequence (P35398 272-510 limits assumed)": "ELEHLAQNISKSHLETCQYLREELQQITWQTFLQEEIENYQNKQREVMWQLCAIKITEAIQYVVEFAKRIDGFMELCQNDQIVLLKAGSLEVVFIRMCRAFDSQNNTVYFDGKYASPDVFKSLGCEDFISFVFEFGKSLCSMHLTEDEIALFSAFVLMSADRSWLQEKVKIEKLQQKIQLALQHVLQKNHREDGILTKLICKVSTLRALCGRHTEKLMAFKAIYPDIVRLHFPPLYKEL", "conditions": "previous study; cited from earlier work"}, "Gal4-RORγ LBD [2]": {"biological_target": "T2, Gal4-RORγ LBD (Homo sapiens, UniProt P51449)", "T2 sequence (P51449 269-508 limits assumed)": "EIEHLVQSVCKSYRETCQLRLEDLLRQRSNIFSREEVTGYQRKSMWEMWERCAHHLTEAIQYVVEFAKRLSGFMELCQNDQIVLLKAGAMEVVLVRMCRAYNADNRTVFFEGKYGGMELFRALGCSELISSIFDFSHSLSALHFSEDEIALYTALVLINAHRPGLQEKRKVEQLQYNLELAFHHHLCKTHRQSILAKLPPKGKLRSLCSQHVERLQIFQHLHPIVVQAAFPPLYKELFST", "conditions": "previous study; cited from earlier work"}, "RORγ LBD": {"biological_target": "T3, RORγ LBD (Homo sapiens, UniProt P51449)", "T3 sequence (P51449 269-508 limits assumed)": "T2 sequence (P51449 269-508 limits assumed)", "type": "binding"}, "Gal4-RORα LBD [3]": {"biological_target": "T1, Gal4-RORα LBD", "assay": "Gal4-RORα LBD cotransfection luciferase assay in HEK293 cells", "type": "cell-based", "conditions": "for effect on constitutive activity: single dose of 10 μM", "procedure,_shortened": "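Gal4-RORα LBD plasmid transfected into HEK293 cells with Lipofectamine 2000; cells plated 15 × 10^3/well 24 h earlier. […] Dual luciferase read after 24 h; four wells per point, ≥3 repeats. IC50 derived by non-linear regression; dose responses analysed by one-way ANOVA.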"}, "Gal4-RORγ LBD [4]": {"biological_target": "T2, Gal4-RORγ LBD", "assay": "Gal4-RORγ LBD cotransfection luciferase assay in HEK293 cells", "type": "cell-based", "conditions": "for effect on constitutive activity: single dose of 10 μM"}, "LXRs": {"test_system": "LXRs", "conditions": "cited from earlier work"}, "RORα LBD": {"biological_target": "T4, RORα LBD (Homo sapiens, UniProt P35398)", "T4 sequence (P35398 272-510 limits assumed)": "T1 sequence (P35398 272-510 limits assumed)", "type": "binding", "conditions": "competition with 3 nM [3H]-25-hydroxycholesterol, Cheng-Prusoff"}, "full-length RORα": {"biological_target": "T5, full-length RORα (Homo sapiens, UniProt P35398)", "T5 sequence (P35398 1-523)": "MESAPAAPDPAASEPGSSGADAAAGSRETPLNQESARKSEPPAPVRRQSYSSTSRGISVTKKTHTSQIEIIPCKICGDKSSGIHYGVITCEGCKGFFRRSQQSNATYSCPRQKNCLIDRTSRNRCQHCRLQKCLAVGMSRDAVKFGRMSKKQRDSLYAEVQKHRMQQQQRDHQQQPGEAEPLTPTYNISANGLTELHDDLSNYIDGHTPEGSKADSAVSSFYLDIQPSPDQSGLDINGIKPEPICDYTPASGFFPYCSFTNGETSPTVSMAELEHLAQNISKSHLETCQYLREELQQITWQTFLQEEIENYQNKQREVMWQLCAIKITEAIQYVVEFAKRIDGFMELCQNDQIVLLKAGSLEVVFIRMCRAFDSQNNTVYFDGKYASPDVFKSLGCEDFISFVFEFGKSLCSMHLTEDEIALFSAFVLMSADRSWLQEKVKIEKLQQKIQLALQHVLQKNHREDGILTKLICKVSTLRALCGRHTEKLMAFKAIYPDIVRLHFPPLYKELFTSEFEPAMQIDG", "type": "cell-based", "conditions": "10 μM, HEK293", "procedure,_shortened": "(§1)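 HEK293 cells (DMEM, 10% FBS, 37 °C, 5% CO2) plated at 15 × 10^3 cells/well 24 h before transfection. Lipofectamine 2000 cotransfection of full-length receptor expression vector plus Bmal1 promoter-luciferase reporter. Vehicle or 10 μM test compound added 16 h post-transfection; dual luciferase read 24 h later. Mean ± S.E. of four wells, repeated at least three times; paired t test.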"}, "full-length RORγ": {"biological_target": "T6, full-length RORγ (Homo sapiens, UniProt P51449)", "T6 sequence (P51449 1-518)": "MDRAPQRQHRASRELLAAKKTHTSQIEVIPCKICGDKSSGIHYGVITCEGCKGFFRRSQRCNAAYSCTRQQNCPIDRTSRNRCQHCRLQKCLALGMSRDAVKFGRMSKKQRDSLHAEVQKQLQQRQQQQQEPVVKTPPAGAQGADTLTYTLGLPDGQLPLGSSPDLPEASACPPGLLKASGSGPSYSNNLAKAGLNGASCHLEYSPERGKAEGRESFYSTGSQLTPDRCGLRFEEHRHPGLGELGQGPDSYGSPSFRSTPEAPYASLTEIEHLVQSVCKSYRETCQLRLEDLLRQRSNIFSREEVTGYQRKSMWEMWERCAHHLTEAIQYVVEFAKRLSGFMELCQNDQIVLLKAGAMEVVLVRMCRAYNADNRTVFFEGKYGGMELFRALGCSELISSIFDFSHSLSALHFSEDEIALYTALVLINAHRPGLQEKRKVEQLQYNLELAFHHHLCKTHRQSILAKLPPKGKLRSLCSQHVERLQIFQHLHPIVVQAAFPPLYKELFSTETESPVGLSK", "type": "cell-based", "conditions": "10 μM, HEK293", "procedure,_shortened": "as §1"}, "RORα": {"biological_target": "T7, RORα (Homo sapiens, UniProt P35398)", "T7 sequence (P35398 1-523)": "T5 sequence (P35398 1-523)", "assay": "RORα cotransfection assay, G6Pase promoter luciferase reporter", "type": "cell-based", "conditions": "10 μM, HepG2 (Figure 3C legend)"}, "[5]": {"test_system": "RORα target genes (BMAL1, REV-ERBα)", "assay": "Quantitative PCR of RORα target genes in HepG2 cells", "type": "cell-based, human", "conditions": "10 μM", "procedure,_shortened": "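HepG2 cells treated with 10 μM test compound, with RORα-targeting siRNA or scrambled control siRNA. Total RNA extracted, reverse-transcribed and quantified by real-time PCR using human BMAL1 and REV-ERBα primers.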"}, "[6]": {"biological_target": "T8, RORα / SRC-2 on BMAL1 promoter (Homo sapiens, UniProt P35398)", "T8 sequence (P35398 1-523)": "T5 sequence (P35398 1-523)", "type": "cell-based", "conditions": "10 μM, 24 hours, HepG2", "procedure,_shortened": "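HepG2 cells (MEM, 10% FBS, 37 °C, 5% CO2) infected with RORα adenovirus for 24 h, then given vehicle or 10 μM test compound for a further 24 h. First IP with anti-FLAG; re-IP with anti-SRC2, anti-RNA Pol II (positive control) or IgG (negative control). Bmal1 promoter amplified by PCR; band intensity averaged over three experiments.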"}},
  "note": "Values joined by “and” are separate entries in the source; they are usually repeats but may differ in a detail not shown here. Equal values may be shown once. Read-outs that look alike come from different tables or passages of the source.",
  "data": [
    {"smiles": "CC(C)CC[C@@H](O)[C@@H](C)[C@H]1CC[C@H]2[C@@H]3CC=C4C[C@@H](O)CC[C@]4(C)[C@H]3CC[C@]12C", "note": "[22-OHC]", "values": [
      {"measurement": "effect on activity of RORα", "setting": "Gal4-RORα LBD [1]", "value": "unable to affect the activity"},
      {"measurement": "effect on activity of RORγ", "setting": "Gal4-RORγ LBD [2]", "value": "unable to affect the activity"}
    ]},
    {"smiles": "CC(C)[C@H](O)CC[C@@H](C)[C@H]1CC[C@H]2[C@@H]3CC=C4C[C@@H](O)CC[C@]4(C)[C@H]3CC[C@]12C", "note": "[24R-OHC, 24R-hydroxycholesterol]", "values": [
      {"measurement": "Ki", "setting": "RORγ LBD", "value": 102, "unit": "nM"},
      {"measurement": "effect on constitutive activity", "setting": "Gal4-RORα LBD [3]", "value": "no effect"},
      {"measurement": "IC50", "setting": "Gal4-RORγ LBD [4]", "value": 90, "unit": "nM"},
      {"measurement": "effect on constitutive activity", "setting": "Gal4-RORγ LBD [4]; HEK293", "value": "significant decrease in the constitutive activity"}
    ]},
    {"smiles": "C[C@H](CC[C@@H]1OC1(C)C)[C@H]1CC[C@H]2[C@@H]3CC=C4C[C@@H](O)CC[C@]4(C)[C@H]3CC[C@]12C", "note": "[24,25-epoC, 24(S),25 epoxycholesterol]", "values": [
      {"measurement": "Ki", "setting": "RORγ LBD", "value": 20, "unit": "nM"},
      {"measurement": "effect on constitutive activity", "setting": "Gal4-RORα LBD [3]", "value": "without having any significant effect"},
      {"measurement": "IC50", "setting": "Gal4-RORγ LBD [4]", "value": 280, "unit": "nM"},
      {"measurement": "effect on constitutive activity", "setting": "Gal4-RORγ LBD [4]; HEK293", "value": "suppresses the activity"}
    ]},
    {"smiles": "C[C@@H](CO)CCC[C@@H](C)[C@H]1CC[C@H]2[C@@H]3CC=C4C[C@@H](O)CC[C@]4(C)[C@H]3CC[C@]12C", "note": "[27-OHC]", "values": [
      {"measurement": "effect on activity of RORα", "setting": "Gal4-RORα LBD [1]", "value": "unable to affect the activity"},
      {"measurement": "effect on activity of RORγ", "setting": "Gal4-RORγ LBD [2]", "value": "unable to affect the activity"}
    ]},
    {"smiles": "CC(C)CCC[C@@H](C)[C@H]1CC[C@H]2[C@@H]3C(=O)C=C4C[C@@H](O)CC[C@]4(C)[C@H]3CC[C@]12C", "note": "[7-ketocholesterol]", "values": [
      {"measurement": "affinity for the LXRs", "setting": "LXRs", "value": "no affinity"}
    ]},
    {"smiles": "CC(C)[C@@H](O)CC[C@@H](C)[C@H]1CC[C@H]2[C@@H]3CC=C4C[C@@H](O)CC[C@]4(C)[C@H]3CC[C@]12C", "note": "[24S-OHC, 24S-hydroxycholesterol]", "values": [
      {"measurement": "Ki", "setting": "RORα LBD", "value": 27, "unit": "nM"},
      {"measurement": "Ki", "setting": "RORγ LBD; competition with 3 nM [3H]-25-hydroxycholesterol, Cheng-Prusoff", "value": "~25 nM and 25 nM"},
      {"measurement": "reduction of transcriptional activity", "setting": "Gal4-RORα LBD [3]; 10 μM", "value": "30 to 40", "unit": "%"},
      {"measurement": "Maximal suppression", "setting": "Gal4-RORα LBD [3]; dose-response", "value": "~30", "unit": "%"},
      {"measurement": "IC50", "setting": "Gal4-RORα LBD [3]; read-out: IC50 (suppression of transcriptional activity), dose-response", "value": 620, "unit": "nM"},
      {"measurement": "reduction of transcriptional activity", "setting": "Gal4-RORγ LBD [4]; 10 μM, HEK293", "value": "30 to 40", "unit": "%"},
      {"measurement": "Maximal suppression", "setting": "Gal4-RORγ LBD [4]; dose-response, HEK293", "value": "~30", "unit": "%"},
      {"measurement": "IC50", "setting": "Gal4-RORγ LBD [4]; read-out: IC50 (suppression of transcriptional activity), dose-response, HEK293", "value": 1300, "unit": "nM"},
      {"measurement": "suppression of Bmal1 driven reporter gene expression", "setting": "full-length RORα", "value": "20-40%"},
      {"measurement": "suppression of Bmal1 driven reporter gene expression", "setting": "full-length RORγ", "value": "20-40%"},
      {"measurement": "suppression of G6Pase promoter reporter expression", "setting": "RORα", "value": "approximately 30%"},
      {"measurement": "decrease of BMAL1 mRNA expression", "setting": "[5]", "value": 38, "unit": "%"},
      {"measurement": "decrease of REV-ERBα mRNA expression", "setting": "[5]", "value": 33, "unit": "%"},
      {"measurement": "reduction of SRC-2 recruited versus DMSO control", "setting": "[6]", "value": "~50", "unit": "%"}
    ]},
    {"smiles": "C[C@H](CCCC(C)(C)O)[C@H]1CC[C@H]2[C@@H]3CC=C4C[C@@H](O)CC[C@]4(C)[C@H]3CC[C@]12C", "note": "[25-OHC, 25-hydroxycholesterol]", "values": [
      {"measurement": "effect on activity of RORα", "setting": "Gal4-RORα LBD [1]", "value": "unable to affect the activity"}
    ]},
    {"smiles": "CC(C)CCC[C@@H](C)[C@H]1CC[C@H]2[C@@H]3[C@H](O)C=C4C[C@@H](O)CC[C@]4(C)[C@H]3CC[C@]12C", "note": "[7α-OHC]", "values": [
      {"measurement": "affinity for the LXRs", "setting": "LXRs", "value": "no affinity"}
    ]}
  ]
}
